Data set [1] in a line: Induction of apoptosis in human OUMS-24 cells at 100 uM after 72 hrs by Hoechst 33342/propidium iodide staining-based fluorescence microscopy. Type of data set: cell-based. The settings on record: oums-24, 72 h. The gist of the method:
(§1)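 OCUM-2MD3 cells grown in DMEM/F12 (1:1); OUMS-24 normal fibroblasts grown in DMEM; both media with 10% FBS, 100 μg/mL kanamycin and 0.5 μg/mL Fungizone. Cells plated, incubated 24 h, then treated with compound at 1–100 μM for 72 h. Stained with 1 μg/mL Hoechst 33342 plus 5 μg/mL propidium iodide for 20 min in the dark and examined by fluorescence microscopy. Cells with fragmented or shrunken nuclei counted as apoptotic; result given as % increase over DMSO control.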

Data set [2] has as its system OCUM-2MD3. The experiment in a line: Induction of apoptosis in human OCUM-2MD3 cells at 10 to 100 uM after 72 hrs by Hoechst 33342/propidium iodide staining-based fluorescence microscopy. The class given is functional, cell-based. The method in brief:
as §1

The subject of data set [3] is OCUM-2MD3. The experiment in a line: Induction of apoptosis in human OCUM-2MD3 cells after 72 hrs by Hoechst 33342/propidium iodide staining-based fluorescence microscopy. The class given is functional, cell-based. The gist of the method:
as §1

Data set [4] in a line: Thermodynamic solubility of the compound in phosphate buffer at pH 7.2 to 7.4 after 48 hrs by UV-HPLC analysis. Type of data set: physicochemical. Particulars: read-out: Therm_solubility. The method in brief: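 About 1 mg of compound ground and suspended in 1.0 mL phosphate buffer (pH 7.2–7.4), then shaken 48 h at 25 °C. Suspension filtered (0.45 μm), filtrate diluted in CH3CN and analysed by HPLC with UV detection at 254 nm. Concentration taken from a calibration curve and corrected for dilution.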

Data set [5] has as its target T1, Peroxisome proliferator-activated receptor gamma (Homo sapiens) (UniProt P37231).
T1 sequence (whole entry): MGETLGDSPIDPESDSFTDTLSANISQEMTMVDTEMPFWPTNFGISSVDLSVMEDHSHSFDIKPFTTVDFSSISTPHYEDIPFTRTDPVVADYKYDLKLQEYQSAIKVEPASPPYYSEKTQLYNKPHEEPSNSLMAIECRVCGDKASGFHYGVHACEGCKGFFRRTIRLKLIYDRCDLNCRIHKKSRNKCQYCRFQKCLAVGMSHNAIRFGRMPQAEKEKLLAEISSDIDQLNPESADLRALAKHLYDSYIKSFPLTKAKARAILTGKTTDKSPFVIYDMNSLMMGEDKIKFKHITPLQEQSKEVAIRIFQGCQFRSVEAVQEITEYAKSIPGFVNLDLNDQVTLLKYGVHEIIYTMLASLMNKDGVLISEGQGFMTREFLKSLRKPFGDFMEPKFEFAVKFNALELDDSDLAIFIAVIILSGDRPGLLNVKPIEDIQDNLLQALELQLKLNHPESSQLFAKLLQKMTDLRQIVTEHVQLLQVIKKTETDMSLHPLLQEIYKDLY
The experiment in a line: Agonist activity at human PPAR-gamma1 LBD (176 to 477) transfected in african green monkey CV1 cells after 40 hrs by beta galactosidase-based luciferase reporter gene assay relative to rosiglitazone. Type of data set: cell-based. The settings on record: CV-1. The gist of the method: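 GAL4-PPAR chimera transactivation in CV-1 cells (0.5×10^5/well, 24 h), lipofected 5 h with 30 ng receptor plasmid, 250 ng MH100x4-tk-luc reporter, 350 ng pCMX-βGAL normalisation plasmid, 120 ng pGEM4 carrier. Compounds for 40 h. Luciferase and βGAL read from lysates. Activity scaled between 0.1% DMSO (minimum) and 10^-5 M rosiglitazone maleate (maximum). EC50 = concentration giving 50% maximal reporter activity.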

Data set [6] concerns the target T2, Peroxisome proliferator-activated receptor gamma (Homo sapiens, UniProt P37231).
T2 sequence (P37231 whole entry): T1 sequence (whole entry)
The experiment in a line: Agonist activity at human PPAR-gamma1 LBD (176 to 477) transfected in african green monkey CV1 cells after 40 hrs by beta galactosidase-based luciferase reporter gene assay. The class given is cell-based, CV-1. The method in brief: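 CV-1 cells seeded at 0.5×10^5 per well, cultured 24 h, then lipofected for 5 h. Transfection mix: 30 ng GAL4-PPAR chimeric receptor plasmid, 250 ng MH100x4-tk-luc reporter, 350 ng pCMX-βGAL for normalization, 120 ng pGEM4 carrier. Compounds added for 40 h, then luciferase and βGAL read in lysates. Activity scaled between 0.1% DMSO (minimum) and 10^-5 M rosiglitazone maleate (maximum). EC50 is the concentration giving 50% of maximal reporter activity.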

The target in data set [7] is T3, Peroxisome proliferator-activated receptor gamma (Mus musculus) (UniProt P37238).
T3 sequence (whole entry): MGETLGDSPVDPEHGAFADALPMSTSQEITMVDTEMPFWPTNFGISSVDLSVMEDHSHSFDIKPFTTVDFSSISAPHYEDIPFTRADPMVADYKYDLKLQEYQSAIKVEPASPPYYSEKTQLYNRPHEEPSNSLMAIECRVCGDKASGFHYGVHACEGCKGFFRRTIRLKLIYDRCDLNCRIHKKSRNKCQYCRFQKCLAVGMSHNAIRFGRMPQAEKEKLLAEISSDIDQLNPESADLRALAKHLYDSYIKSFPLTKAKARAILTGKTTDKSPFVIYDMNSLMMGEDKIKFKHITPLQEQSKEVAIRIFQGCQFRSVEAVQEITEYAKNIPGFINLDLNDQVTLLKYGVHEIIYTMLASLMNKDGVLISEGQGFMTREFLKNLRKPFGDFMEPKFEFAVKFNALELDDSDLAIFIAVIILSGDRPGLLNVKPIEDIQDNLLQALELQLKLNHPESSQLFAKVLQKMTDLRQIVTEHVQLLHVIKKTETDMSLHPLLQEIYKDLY
The experiment in a line: Agonist activity at PPAR-gamma in mouse 3T3-L1 cells assessed as adipocyte differentiation after 6 days by Oil Red O staining. Type of data set: cell-based. The method in brief: (§2)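 3T3-L1 cells grown in DMEM with 10% FBS. At confluence, differentiation started with 1 μM dexamethasone, 0.5 mM IBMX and 5 μg/mL insulin for 2 days. Ligands then added at 1–1000 nM. After 6 days cells stained with Oil Red O and adipogenesis read as absorbance at OD550. Error bars are SD.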

Data set [8] concerns the target T3, Peroxisome proliferator-activated receptor gamma (Mus musculus). The experiment in a line: Agonist activity at PPAR-gamma in mouse 3T3-L1 cells assessed as induction of triglyceride accumulation at 1 to 1000 nM after 6 days by Oil Red O staining. The class given is cell-based. The method in brief:
as §2

For data set [9] the target is unchanged. The experiment in a line: Agonist activity at PPAR-gamma in mouse 3T3-L1 cells assessed as adipocyte differentiation at 1 to 1000 nM after 6 days by Oil Red O staining. Type of data set: cell-based. The gist of the method:
as §2

The target is the same in data set [10]. The experiment in a line: Partial agonist activity at PPAR-gamma in mouse 3T3-L1 cells assessed as adipocyte differentiation at […] after 6 days by Oil Red O staining. Type of data set: cell-based. The method in brief:
as §2

The nature of data set [11]: Induction of apoptosis in human OUMS-24 cells after 72 hrs by Hoechst 33342/propidium iodide staining-based fluorescence microscopy. Type of data set: cell-based. The settings on record: oums-24, 72 h. The gist of the method: as §1

Values after ≈ are worked out from the molar mass of the structure shown. Active and inactive are the calls of the source. No cut-off for these calls is given here.

`CCCOc1ccc(C[C@H](Cc2ccccc2)C(=O)O)cc1CNC(=O)c1ccc(C23CC4CC(CC(C4)C2)C3)cc1`: the Activity result in data set [1] was “Toxic”; in the data set with OCUM-2MD3 [3], “Dose-dependent effect”. In addition, in the data set on OCUM-2MD3 [2], the outcome was Active. Moreover, the solubility thermodynamic at 48 h in [4] was less than 1 µg/mL.
`CCCOc1ccc(C[C@@H](Cc2ccccc2)C(=O)O)cc1CNC(=O)c1ccc(-c2ccccc2C)cc1`: the solubility thermodynamic at 48 h in data set [4] is less than 1 µg/mL. The compound also registered an Efficacy in [5] of 72.7%. The compound further yielded an EC50 in data set [6] of 73.8 nM.
Taken in the same sequence, the figures for `CCCOc1ccc(C[C@@H](Cc2ccccc2)C(=O)O)cc1CNC(=O)c1ccc(-c2ccc(F)cc2)cc1` were less than 1 µg/mL, 104% and 103 nM.
As to `CCCOc1ccc(C[C@H](CC)C(=O)O)cc1CNC(=O)c1ccc(C23CC4CC(CC(C4)C2)C3)cc1`, the Activity result in [7] is “Dose-dependent effect”. For the same compound, the outcome in data set [8] and in data set [9] was Active.
Consider `CCCOc1ccc(C[C@@H](Cc2ccccc2)C(=O)O)cc1CNC(=O)c1ccc(-c2ccccn2)cc1`, for which, in [4], the solubility thermodynamic at 48 h came out at 17 µg/mL (≈ 33.4 µM). The Efficacy in [5] came to 113%. This compound returned an EC50 in data set [6] of 186 nM.
Regarding `CCCOc1ccc(C[C@@H](Cc2ccccc2)C(=O)O)cc1CNC(=O)c1ccc(-c2cnccn2)cc1`, in data set [4], the solubility thermodynamic at 48 h was 32.2 µg/mL (≈ 63.2 µM). The same compound had an Efficacy in data set [5] of 58.2%. Also, the EC50 in data set [6] was 714 nM.
On to `CCCOc1ccc(C[C@@H](Cc2ccccc2)C(=O)O)cc1CNC(=O)c1ccc(-c2ncccn2)cc1`, for which the Activity result with OCUM-2MD3 [3] is “Dose-dependent effect”. Besides, the result in data set [10], in data set [8] and in data set [9] was Active. The solubility thermodynamic at 48 h in data set [4] was found to be 301 µg/mL (≈ 591 µM). The Efficacy in [5] stood at 65%. This compound also had an EC50 in [6] of 34.6 nM.
For `CCCOc1ccc(C[C@@H](Cc2ccccc2)C(=O)O)cc1CNC(=O)c1ccc(-c2cccs2)cc1`, the solubility thermodynamic at 48 h in [4] was less than 1 µg/mL. The same compound showed an Efficacy in data set [5] of 76%. In data set [6], this compound gave an EC50 of 65.2 nM.
Taken in the same sequence, the figures for `CCCOc1ccc(C[C@@H](Cc2ccccc2)C(=O)O)cc1CNC(=O)c1ccc(-c2cccnc2)cc1` were 69.5 µg/mL (≈ 137 µM), 100% and 844 nM.
In the case of `CCc1ccc(CCOc2ccc(CC3SC(=O)NC3=O)cc2)nc1` (centres undefined) [PIOGLITAZONE], the Activity result in [11] is “Non-toxic”; in the data set on OCUM-2MD3 [3], “Dose-dependent effect”.
For `CCCOc1ccc(C[C@@H](Cc2ccccc2)C(=O)O)cc1CNC(=O)c1ccc(-c2cncnc2)cc1`, the solubility thermodynamic at 48 h in data set [4] was 190 µg/mL (≈ 373 µM). The compound further came in with an Efficacy in [5] of 82.7%. The compound further had an EC50 in [6] of 3100 nM.
In the same order, the values of `CCCOc1ccc(C[C@@H](Cc2ccccc2)C(=O)O)cc1CNC(=O)c1ccc(-c2ccccc2F)cc1` are less than 1 µg/mL, 95% and 49.5 nM.
In the case of `CCCOc1ccc(C[C@@H](Cc2ccccc2)C(=O)O)cc1CNC(=O)c1ccc(-c2cccc(F)c2)cc1`, the solubility thermodynamic at 48 h in [4] is less than 1 µg/mL. The same compound came in with an Efficacy in data set [5] of 99.7%. Also, the midpoint of the response in [6], the EC50, lay at 28.7 nM.
Taken in the same sequence, the figures for `CCCOc1ccc(C[C@@H](Cc2ccccc2)C(=O)O)cc1CNC(=O)c1ccc(-c2ccncc2)cc1` were 34.1 µg/mL (≈ 67 µM), 108% and 1690 nM.
Taken in the same sequence, the figures for `CCCOc1ccc(C[C@@H](Cc2ccccc2)C(=O)O)cc1CNC(=O)c1ccc(-c2ccccc2)cc1` were less than 1 µg/mL, 95.7% and 85.9 nM.

The record behind these values is ChEMBL document CHEMBL2375286, “Design and synthesis of a series of α-benzyl phenylpropanoic acid-type peroxisome proliferator-activated receptor (PPAR) gamma partial agonists with improved aqueous solubility” (Bioorg Med Chem, 2013).
